High-throughput results: PubChem, The Scripps Research Institute Molecular Screening Center
Compounds with a hit are over-represented: about 4.7% of the library has one in this group of screens.
AHR act – activators of human aryl hydrocarbon receptor | P35869 | AHR-responsive luciferase reporter cells, luminescence | activation, % at 5 µM | actives 2.5% (n = 320,000); in the data active = activation above about 47%;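 also: 0% = vehicle wells and 100% = reference agonist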
MC4R antag cAMP – antagonists of human melanocortin 4 receptor (MC4R) | P32245 | MC4R-expressing cells, MTII-stimulated cAMP, LANCE TR-FRET | inhibition, % at 6.5 µM | actives 0.48% (n = 360,000);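 active = inhibition above its plate's cutoff, the mean of tested wells on that plate plus 3 SD, cut at about 29% in these data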;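 also: 0% = Melanotan II alone and 100% = Melanotan II plus saturating MCL0020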
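Assay system: U2OS cells stably expressing human melanocortin 4 receptor (MC4R) / Dosing: 6.5 µM / Timing: compound 30 min, challenge 1 h, detection 1 h / Measured by: Eu-cAMP/anti-cAMP TR-FRET, emission 671 nm / Replicates: singlicate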
MC4R barr agon – agonists of human melanocortin 4 receptor (MC4R) beta-arrestin | AID 540308 | P32245 | U2OS MC4R beta-arrestin complementation, luminescence; percent of melanotan II response, DMSO zero | activation, % at 8.9 µM | actives 0.98% (n = 360,000);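 active = activation above a per-plate cutoff, the mean activation of sample wells on that plate plus 3 SD, cut at about 8% in these data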
GAA850 FXN act – activators of GAA850 frataxin (FXN) promoter; HEK293 lucGAA850 FXN promoter luciferase reporter, 24 h; percent of 10 µM SAHA response; activation, % at 6 µM; actives 0.56% (n = 360,000);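 active = activation above the average of all compounds screened plus 3 SD, cutoff fixed separately per campaign, cut at about 7.5% in these data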;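 also: 0% = DMSO wells and 100% = 10 µM SAHA wells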
HTR2A ag – mouse HTR2A agonism via beta-arrestin recruitment | P35363 | CHO-K1 mHTR2A beta-arrestin complementation, luminescence; percent of 30 µM serotonin response | activation, % at 7.6 µM | actives 0.66% (n = 360,000) | AID 624169;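 active = activation above a run cutoff, the mean activation of all tested compounds plus 3 SD, cut at about 14% in these data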;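 also: 0% = plate median of compound wells and 100% = 30 µM serotonin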
MOR ag counter – OPRM1 agonism in mouse HTR2A counterscreen. shares compounds with HTR2A ag. U2OS OPRM1 beta-arrestin PathHunter, luminescence; DMSO 0%, DAMGO 9.3 µM 100%. activation, % at 9.3 µM. actives 5.3% (n = 2,300). AID 624380;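 active = mean activation above the mean of DMSO-only wells plus 3 SD, cut at about 0.5% in these data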
Target sequence (P35372 whole entry, looked up): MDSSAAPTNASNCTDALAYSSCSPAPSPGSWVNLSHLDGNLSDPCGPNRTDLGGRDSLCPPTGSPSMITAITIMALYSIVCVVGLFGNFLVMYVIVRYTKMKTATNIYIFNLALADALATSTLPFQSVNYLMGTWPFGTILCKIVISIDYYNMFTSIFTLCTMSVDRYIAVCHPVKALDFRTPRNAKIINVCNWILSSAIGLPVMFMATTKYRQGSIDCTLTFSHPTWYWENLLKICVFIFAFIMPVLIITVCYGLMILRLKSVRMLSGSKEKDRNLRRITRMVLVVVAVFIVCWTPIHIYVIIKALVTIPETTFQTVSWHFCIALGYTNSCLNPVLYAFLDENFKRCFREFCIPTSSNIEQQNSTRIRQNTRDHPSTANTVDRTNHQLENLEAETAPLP
HTR2A ag conf – confirmation of mouse HTR2A serotonin receptor agonists; activation, % at 7.6 µM; shares compounds with HTR2A ag; CHO-K1 PathHunter beta-arrestin recruitment, luminescence; DMSO 0%, 30 µM serotonin 100%; actives 19% (n = 2,300);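 active = mean activation across triplicates above the hit threshold derived in the original primary screen, cut at about 15% in these data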
* hit, by the source's call; x = no result shown.

SMILES | AHR act | MC4R antag cAMP | MC4R barr agon | GAA850 FXN act | HTR2A ag | MOR ag counter | HTR2A ag conf
Cc1nnc(SCc2cc(=O)[nH]c(=S)[nH]2)s1 | -1 | 0 | 2 | 0 | 16* | 0 | -4
CCOC(=O)c1c(S(=O)(=O)NCCc2ccc(OC)c(OC)c2)c(C)n(C)c1C | 2 | -1 | -2 | 5 | 16* | -1 | -3
Cc1nc2cc(Oc3nc(NCCN(C)C)nc4ccsc34)ccc2s1 | x | 11 | -1 | 0 | 34* | -1 | 4
COc1cc(/C=N/NC(=O)C2CC(=O)N(c3ccc(C)cc3)C2)cc(OC)c1OC (stereo not drawn) | 2 | -15 | -2 | 0 | 1 | x | x
CCN(CC(=O)Nc1c(F)cccc1F)C(=O)c1ccc(N2CCCCC2)c([N+](=O)[O-])c1 | -2 | -4 | -3 | -1 | 15* | 0.7* | 8
Cc1nn2c(c1-c1ccccc1)NC1=C(C(=O)CCC1)C2c1ccccc1 (stereo not drawn) | -3 | 12 | 1 | -4 | 16* | -1 | -3
O=C(Nc1cc(Cl)cc(Cl)c1)C(c1ccccc1)N1CCCCC1 (stereo not drawn) | 9 | -2 | 7 | 4 | 3 | x | x
N#CC(=Cc1ccnc2ccccc12)c1ccccc1 | x | -1 | 1 | -1 | -2 | x | x
Cc1cc(OCC(=O)OCC(=O)NCc2ccco2)ccc1Cl | 1 | -6 | 1 | 1 | 15* | -1 | -2
O=C(CC(=O)c1ccccc1)Nc1cccnc1 | 18 | 20 | 2 | 0 | 5 | x | x
Cc1nc2sc(C(c3ccco3)N3CC(C)OC(C)C3)c(O)n2n1 (stereo not drawn) | 1 | 0 | -1 | 0 | 23* | 0 | -3
COc1ccc(CNCCNC(=O)c2cccs2)c(OC)c1OC | -1 | 1 | 0 | 0 | -1 | x | x
Cc1ccc(CNC(=O)c2ccc(N3CCC4(CC3)CC(c3cccc(Br)c3)=NO4)c([N+](=O)[O-])c2)cc1 | 0 | 1 | 1 | 1 | 14* | -1 | 0
C[C@H](CO)N1C[C@H](C)[C@@H](CN(C)C(=O)Nc2ccc(C(F)(F)F)cc2)Oc2c(NC(=O)Nc3ccc4c(c3)OCO4)cccc2C1=O | 3 | 17 | -1 | -2 | 7 | x | x
Fc1ccc2cnc(-c3ccccc3F)cc2c1 | 32 | -2 | 0 | 4 | -4 | x | x
O=C(Nc1cnn(Cc2ccc(Cl)cc2Cl)c1)c1noc2c1CCCC2 | 31 | 4 | 3 | 1 | 1 | x | x
CCOc1ccccc1N(CC(=O)NC1CCCC1)S(=O)(=O)c1ccc(C)cc1 | 2 | -1 | 0 | 3 | 11 | x | x
CC1(C2CC2)NC(=O)N(CC(=O)N2CCN(c3ccccc3)CC2)C1=O (stereo not drawn) | -1 | 2 | -2 | 1 | 0 | x | x
CCN(c1ccc(NC(=O)COC(=O)C(C)N=C2NS(=O)(=O)c3ccccc32)cc1)C(C)C (stereo not drawn) | x | 6 | -4 | 2 | -2 | x | x
COc1ccc(OC)c(NC(=O)C2(C)CCN2C(=O)C2(c3ccccc3)CCCC2)c1 (stereo not drawn) | x | 6 | 0 | 0 | 6 | x | x
Cn1nc(C(C)(C)C)cc1C(=O)N1CCCCC1c1cc(C(=O)NCc2cccnc2)no1 (stereo not drawn) | x | 0 | 1 | -2 | 15* | 0 | 1
COC(=O)/C(=C/N(C)C)C(=O)N1CCN(c2ccc(Cl)c(Cl)c2)CC1 | 18 | -2 | 0 | 2 | 18* | 0 | 0
O=C(Nc1cccc(C(=O)O)c1)/C(=C\c1ccccc1)NC(=O)c1ccccc1 | 0 | 7 | -4 | 6 | 18* | -1 | -3
COCCn1c(SCC(=O)N2CCCC2=O)nnc1-c1ccncc1 | x | 2 | 1 | 1 | 1 | x | x
CCOC(=O)C1CCN(C(=O)CN2C(=O)CSc3ccc(S(=O)(=O)N4CCOCC4)cc32)CC1 | 1 | 0 | -2 | 1 | 35* | 0 | -1
